ChEMBL document CHEMBL1149590, “Synthesis and evaluation of homo-bivalent GnRHR ligands” (Bioorg Med Chem, 2007)

Assays:
[1] = target: T1, Gonadotropin-releasing hormone receptor (Homo sapiens, UniProt P30968); assay: Antagonist activity at human GnRHR expressed in CHO cells after 30 mins by luciferase reporter gene assay; assay type: functional, cell-based
T1 sequence (P30968 whole entry): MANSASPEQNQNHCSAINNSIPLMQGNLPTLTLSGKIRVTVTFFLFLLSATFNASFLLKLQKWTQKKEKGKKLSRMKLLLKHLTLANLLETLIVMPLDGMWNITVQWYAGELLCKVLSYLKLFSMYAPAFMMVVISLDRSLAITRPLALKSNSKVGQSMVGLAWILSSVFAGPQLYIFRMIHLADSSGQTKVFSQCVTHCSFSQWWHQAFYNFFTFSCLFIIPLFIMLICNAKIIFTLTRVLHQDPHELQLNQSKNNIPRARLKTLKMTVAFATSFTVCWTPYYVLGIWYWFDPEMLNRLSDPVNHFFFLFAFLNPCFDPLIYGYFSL

[2] = target: T2, Gonadotropin-releasing hormone receptor (Homo sapiens) (UniProt P30968); assay: Displacement of [125I]triptorelin from human GnRHR expressed in CHO cells at 1 uM; assay type: cell-based
T2 sequence (whole entry): T1 sequence (P30968 whole entry)
Summary of the method: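 Single-point displacement at 1 μM test compound. CHO membranes bearing wild-type human GnRHR (20 µg protein) incubated 45 min at 22 °C with [125I]triptorelin (30,000 cpm) in Tris-HCl pH 7.4 containing MgCl2 and BSA. Nonspecific binding taken with 1 µM ganirelix, total binding with buffer. Bound radioligand recovered by filtration and gamma-counted; percent displacement reported.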

[3] = target: T1, Gonadotropin-releasing hormone receptor; assay: Displacement of [125I]triptorelin from human GnRHR expressed in CHO cells; assay type: cell-based
Summary of the method: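 Membranes from CHO cells expressing wild-type human GnRHR (20 µg protein) incubated with [125I]triptorelin (30,000 cpm) and five competitor concentrations in 50 mM Tris-HCl pH 7.4, 2 mM MgCl2, 0.1% BSA, 45 min at 22 °C. Nonspecific binding defined with 1 µM ganirelix. Filtration, gamma counting. Ki from IC50 via Cheng-Prusoff (Kd 1.1 nM); at least three experiments in duplicate.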

IC50 [1] [nM]	Activity [2] [%]	Ki [3] [nM]	Structure (SMILES)
1910	68	–	CCOC(=O)c1cn(Cc2c(F)cccc2F)c2nc(-c3ccc(NC(=O)NCc4cn(CCn5cc(CNC(=O)Nc6ccc(-c7nc8n(Cc9c(F)cccc9F)cc(C(=O)OCC)c(=O)n8c7CN(C)Cc7ccccc7)cc6)nn5)nn4)cc3)c(CN(C)Cc3ccccc3)n2c1=O
1910	65	–	CCNC(=O)Nc1ccc(-c2nc3n(Cc4c(F)cccc4F)cc(C(=O)OCC)c(=O)n3c2CN(CC(=O)NCc2cn(CCn3cc(CNC(=O)CN(Cc4ccccc4)Cc4c(-c5ccc(NC(=O)NCC)cc5)nc5n(Cc6c(F)cccc6F)cc(C(=O)OCC)c(=O)n45)nn3)nn2)Cc2ccccc2)cc1
> 10000	64	–	CCNC(=O)Nc1ccc(-c2nc3n(Cc4c(F)cccc4F)cc(C(=O)NCc4cn(CCOCCn5cc(CNC(=O)c6cn(Cc7c(F)cccc7F)c7nc(-c8ccc(NC(=O)NCC)cc8)c(CN(C)Cc8ccccc8)n7c6=O)nn5)nn4)c(=O)n3c2CN(C)Cc2ccccc2)cc1
525	66	–	CCNC(=O)Nc1ccc(-c2nc3n(Cc4c(F)cccc4F)cc(C(=O)OCC)c(=O)n3c2CN(CC(=O)NCc2cn(CCOCCN=[N+]=[N-])nn2)Cc2ccccc2)cc1
> 10000	85	–	CCNC(=O)Nc1ccc(-c2nc3n(Cc4c(F)cccc4F)cc(C(=O)NCc4cn(CCOCCOCCOCCOCCn5cc(CNC(=O)c6cn(Cc7c(F)cccc7F)c7nc(-c8ccc(NC(=O)NCC)cc8)c(CN(C)Cc8ccccc8)n7c6=O)nn5)nn4)c(=O)n3c2CN(C)Cc2ccccc2)cc1
1350	89	–	CCOC(=O)c1cn(Cc2c(F)cccc2F)c2nc(-c3ccc(NC(=O)NCc4cn(CCOCCOCCOCCOCCn5cc(CNC(=O)Nc6ccc(-c7nc8n(Cc9c(F)cccc9F)cc(C(=O)OCC)c(=O)n8c7CN(C)Cc7ccccc7)cc6)nn5)nn4)cc3)c(CN(C)Cc3ccccc3)n2c1=O
676	90	–	CCOC(=O)c1cn(Cc2c(F)cccc2F)c2nc(-c3ccc(NC(=O)NCc4cn(CCOCCOCCOCCOCCN=[N+]=[N-])nn4)cc3)c(CN(C)Cc3ccccc3)n2c1=O
3630	85	–	CCOC(=O)c1cn(Cc2c(F)cccc2F)c2nc(-c3ccc(NC(=O)NCc4cn(CCOCCN=[N+]=[N-])nn4)cc3)c(CN(C)Cc3ccccc3)n2c1=O
2400	84	–	CCOC(=O)c1cn(Cc2c(F)cccc2F)c2nc(-c3ccc(NC(=O)NCc4cn(CCOCCOCCN=[N+]=[N-])nn4)cc3)c(CN(C)Cc3ccccc3)n2c1=O
724	76	–	CCNC(=O)Nc1ccc(-c2nc3n(Cc4c(F)cccc4F)cc(C(=O)OCC)c(=O)n3c2CN(CC(=O)NCc2cn(CCOCCOCCOCCN=[N+]=[N-])nn2)Cc2ccccc2)cc1
355	90	29.5	CCOC(=O)c1cn(Cc2c(F)cccc2F)c2nc(-c3ccc(NC(=O)NCc4cn(CCOCCOCCOCCn5cc(CNC(=O)Nc6ccc(-c7nc8n(Cc9c(F)cccc9F)cc(C(=O)OCC)c(=O)n8c7CN(C)Cc7ccccc7)cc6)nn5)nn4)cc3)c(CN(C)Cc3ccccc3)n2c1=O
> 10000	81	–	CCNC(=O)Nc1ccc(-c2nc3n(Cc4c(F)cccc4F)cc(C(=O)NCc4cn(CCOCCOCCN=[N+]=[N-])nn4)c(=O)n3c2CN(C)Cc2ccccc2)cc1
3160	88	–	CCOC(=O)c1cn(Cc2c(F)cccc2F)c2nc(-c3ccc(NC(=O)NCc4cn(CCOCCn5cc(CNC(=O)Nc6ccc(-c7nc8n(Cc9c(F)cccc9F)cc(C(=O)OCC)c(=O)n8c7CN(C)Cc7ccccc7)cc6)nn5)nn4)cc3)c(CN(C)Cc3ccccc3)n2c1=O
676	98	1.35	C#CCNC(=O)Nc1ccc(-c2nc3n(Cc4c(F)cccc4F)cc(C(=O)OCC)c(=O)n3c2CN(C)Cc2ccccc2)cc1
1320	71	69.2	CCNC(=O)Nc1ccc(-c2nc3n(Cc4c(F)cccc4F)cc(C(=O)OCC)c(=O)n3c2CN(CC(=O)NCc2cn(CCOCCOCCOCCn3cc(CNC(=O)CN(Cc4ccccc4)Cc4c(-c5ccc(NC(=O)NCC)cc5)nc5n(Cc6c(F)cccc6F)cc(C(=O)OCC)c(=O)n45)nn3)nn2)Cc2ccccc2)cc1
> 10000	26	–	CCNC(=O)Nc1ccc(-c2nc3n(Cc4c(F)cccc4F)cc(C(=O)NCc4cn(CCn5cc(CNC(=O)c6cn(Cc7c(F)cccc7F)c7nc(-c8ccc(NC(=O)NCC)cc8)c(CN(C)Cc8ccccc8)n7c6=O)nn5)nn4)c(=O)n3c2CN(C)Cc2ccccc2)cc1
3020	84	–	CCOC(=O)c1cn(Cc2c(F)cccc2F)c2nc(-c3ccc(NC(=O)NCc4cn(CCOCCOCCOCCN=[N+]=[N-])nn4)cc3)c(CN(C)Cc3ccccc3)n2c1=O

IC50 [1] [nM]	Activity [2] [%]	Ki [3] [nM]	Structure (SMILES)
1000	98	5.25	C#CCNC(=O)CN(Cc1ccccc1)Cc1c(-c2ccc(NC(=O)NCC)cc2)nc2n(Cc3c(F)cccc3F)cc(C(=O)OCC)c(=O)n12
70.8	99	4.79	CCNC(=O)Nc1ccc(-c2nc3n(Cc4c(F)cccc4F)cc(C(=O)OCC)c(=O)n3c2CN(C)Cc2ccccc2)cc1
2570	76	–	CCOC(=O)c1cn(Cc2c(F)cccc2F)c2nc(-c3ccc(NC(=O)NCc4cn(CCN=[N+]=[N-])nn4)cc3)c(CN(C)Cc3ccccc3)n2c1=O
468	83	–	CCNC(=O)Nc1ccc(-c2nc3n(Cc4c(F)cccc4F)cc(C(=O)OCC)c(=O)n3c2CN(CC(=O)NCc2cn(CCOCCOCCN=[N+]=[N-])nn2)Cc2ccccc2)cc1
832	78	–	CCNC(=O)Nc1ccc(-c2nc3n(Cc4c(F)cccc4F)cc(C(=O)OCC)c(=O)n3c2CN(CC(=O)NCc2cn(CCOCCOCCOCCOCCN=[N+]=[N-])nn2)Cc2ccccc2)cc1
> 10000	69	–	CCNC(=O)Nc1ccc(-c2nc3n(Cc4c(F)cccc4F)cc(C(=O)NCc4cn(CCOCCOCCOCCN=[N+]=[N-])nn4)c(=O)n3c2CN(C)Cc2ccccc2)cc1
1550	71	–	CCNC(=O)Nc1ccc(-c2nc3n(Cc4c(F)cccc4F)cc(C(=O)OCC)c(=O)n3c2CN(CC(=O)NCc2cn(CCOCCn3cc(CNC(=O)CN(Cc4ccccc4)Cc4c(-c5ccc(NC(=O)NCC)cc5)nc5n(Cc6c(F)cccc6F)cc(C(=O)OCC)c(=O)n45)nn3)nn2)Cc2ccccc2)cc1
7080	85	162	C#CCNC(=O)c1cn(Cc2c(F)cccc2F)c2nc(-c3ccc(NC(=O)NCC)cc3)c(CN(C)Cc3ccccc3)n2c1=O
> 10000	68	–	CCNC(=O)Nc1ccc(-c2nc3n(Cc4c(F)cccc4F)cc(C(=O)NCc4cn(CCOCCN=[N+]=[N-])nn4)c(=O)n3c2CN(C)Cc2ccccc2)cc1
832	84	58.9	CCNC(=O)Nc1ccc(-c2nc3n(Cc4c(F)cccc4F)cc(C(=O)OCC)c(=O)n3c2CN(CC(=O)NCc2cn(CCOCCOCCn3cc(CNC(=O)CN(Cc4ccccc4)Cc4c(-c5ccc(NC(=O)NCC)cc5)nc5n(Cc6c(F)cccc6F)cc(C(=O)OCC)c(=O)n45)nn3)nn2)Cc2ccccc2)cc1
309	89	195	CCNC(=O)Nc1ccc(-c2nc3n(Cc4c(F)cccc4F)cc(C(=O)OCC)c(=O)n3c2CN(CC(=O)NCc2cn(CCOCCOCCOCCOCCn3cc(CNC(=O)CN(Cc4ccccc4)Cc4c(-c5ccc(NC(=O)NCC)cc5)nc5n(Cc6c(F)cccc6F)cc(C(=O)OCC)c(=O)n45)nn3)nn2)Cc2ccccc2)cc1
> 10000	78	–	CCNC(=O)Nc1ccc(-c2nc3n(Cc4c(F)cccc4F)cc(C(=O)NCc4cn(CCN=[N+]=[N-])nn4)c(=O)n3c2CN(C)Cc2ccccc2)cc1
> 10000	70	–	CCNC(=O)Nc1ccc(-c2nc3n(Cc4c(F)cccc4F)cc(C(=O)NCc4cn(CCOCCOCCOCCOCCN=[N+]=[N-])nn4)c(=O)n3c2CN(C)Cc2ccccc2)cc1
724	74	–	CCNC(=O)Nc1ccc(-c2nc3n(Cc4c(F)cccc4F)cc(C(=O)OCC)c(=O)n3c2CN(CC(=O)NCc2cn(CCN=[N+]=[N-])nn2)Cc2ccccc2)cc1
955	94	23.4	CCOC(=O)c1cn(Cc2c(F)cccc2F)c2nc(-c3ccc(NC(=O)NCc4cn(CCOCCOCCn5cc(CNC(=O)Nc6ccc(-c7nc8n(Cc9c(F)cccc9F)cc(C(=O)OCC)c(=O)n8c7CN(C)Cc7ccccc7)cc6)nn5)nn4)cc3)c(CN(C)Cc3ccccc3)n2c1=O
> 10000	86	–	CCNC(=O)Nc1ccc(-c2nc3n(Cc4c(F)cccc4F)cc(C(=O)NCc4cn(CCOCCOCCOCCn5cc(CNC(=O)c6cn(Cc7c(F)cccc7F)c7nc(-c8ccc(NC(=O)NCC)cc8)c(CN(C)Cc8ccccc8)n7c6=O)nn5)nn4)c(=O)n3c2CN(C)Cc2ccccc2)cc1
